Laboratory results from publication PMC9075022 (Research in Pharmaceutical Sciences, 2022).
Values after ≈ are worked out from the molar mass of the structure shown. Read-outs that look alike come from different tables or passages of the source.

Experiments:
formation of β-hematin = experiment: In vitro β-hematin inhibition assay; assay type: biochemical; details: 200 μg/mL, 60 °C, 24 h; positive if more than 90%
Summary of the method: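 Heme detoxification (ITHD) assay. Hemin chloride was dissolved in DMSO and diluted to 60 μg/mL in 1 M acetate buffer pH 4.5. Tween 20 stock was 0.012 g/L; compound was dissolved in DMSO. Hemin, sample and Tween were mixed 9:9:2 in triplicate, final 200 μg/mL. Controls: hemin-free matrix blanks, DMSO negative, chloroquine phosphate positive. Incubated 60 °C, 24 h; mixed and absorbance read at 405 nm.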

fibroblast cell line = experiment: In vitro antiproliferative MTT assay, fibroblast; assay type: cell-based; details: 48 h
Summary of the method: (§1)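 PC12 (rat pheochromocytoma) or fibroblast cells at 5000/well in DMEM with 10% heat-inactivated FBS, penicillin 100 U/mL and streptomycin 100 μg/mL, grown 24 h. At 80% confluence, test compound or docetaxel/cisplatin controls were added at 1–360 μg/mL for 48 h. MTT (5 mg/mL in PBS pH 7.4) added for 3–4 h; formazan dissolved in DMSO, read at 570 nm. Triplicate; IC50 calculated.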

PC12 cells = experiment: Cellular uptake by fluorescent microscopy; assay type: cell-based, rat; details: 100 μg/mL, 24 h incubation, 37 °C
Summary of the method: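 PC12 cells at 5 × 10^4 cells/well in DMEM with 10% FBS and antibiotics, kept at 37 °C in 5% CO2. Exposed to test compound at 37 °C for 24 h. Washed three times with cold PBS, then 3 min in sterile distilled water. Intrinsic compound fluorescence imaged without staining by fluorescence microscopy (bright field, DAPI, GFP channels), compared with untreated cells.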

PC12 cell line = experiment: In vitro antiproliferative MTT assay, PC12; assay type: cell-based, rat; details: 48 h
Summary of the method: as §1

P. falciparum = details: cited from earlier work

## Cc1c(OCc2ccccc2)c(=O)ccn1CCCOC(=O)c1ccc(Cl)cc1Cl [7a, 3-(3-(benzyloxy)-2-methyl-4-oxopyridin-1(4H)-yl) propyl 2,4-dichlorobenzoate]
Formation of β-hematin
  Heme inhibition (%): 39%
Fibroblast cell line
  IC50 on fibroblast cell line: 44 µg/mL (≈ 98.6 µM)
PC12 cells
  cellular uptake (fluorescent emission): cellular uptake potential
PC12 cell line
  IC50 against PC12: 37 µg/mL (≈ 82.9 µM)

## Cc1occc(=O)c1O [Maltol]
P. falciparum; 0.01 mM
  inhibition of growth of P. falciparum compared to control: about 15%
P. falciparum; 0.10 mM
  inhibition of growth of P. falciparum compared to control: ~50%

## Cc1c(OCc2ccccc2)c(=O)ccn1CCCO [alcoholic precursor, 3-(benzyloxy) -1-(3-hydroxypropyl) -2-methylpyridin-4(1H)-one]
PC12 cell line; 1-360 μg/mL
  toxicity against PC12 in words: didn’t display remarkable toxicity in defined concentrations

## N.N.[Cl][Pt][Cl] [cisplatin, reference compound]
PC12 cell line
  IC50 against PC12: 8 µg/mL
